# NR2E3 ag-1: NR2E3 agonists in two-hybrid cells, primary screen, cell-based, luminescence, CHO-S, Gal4-NCOR/VP16-NR2E3; inhibition of corepressor binding, % at 3.98 µM; Photoreceptor-specific nuclear receptor (Homo sapiens), Q9Y5X4; luciferase; AID 602229, 2012; 360,000 compounds, 0.35% hits;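 active means inhibition above the mean of all tested compounds plus 3 SD, cut at about 70% in these data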;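 further: 0% = DMSO with NR2E3 transfected cells and 100% = cells lacking NR2E3 construct; higher means lower luciferase signal from less NR2E3 corepressor binding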
# Target sequence (Q9Y5X4 whole entry, looked up, the tested form may be a part): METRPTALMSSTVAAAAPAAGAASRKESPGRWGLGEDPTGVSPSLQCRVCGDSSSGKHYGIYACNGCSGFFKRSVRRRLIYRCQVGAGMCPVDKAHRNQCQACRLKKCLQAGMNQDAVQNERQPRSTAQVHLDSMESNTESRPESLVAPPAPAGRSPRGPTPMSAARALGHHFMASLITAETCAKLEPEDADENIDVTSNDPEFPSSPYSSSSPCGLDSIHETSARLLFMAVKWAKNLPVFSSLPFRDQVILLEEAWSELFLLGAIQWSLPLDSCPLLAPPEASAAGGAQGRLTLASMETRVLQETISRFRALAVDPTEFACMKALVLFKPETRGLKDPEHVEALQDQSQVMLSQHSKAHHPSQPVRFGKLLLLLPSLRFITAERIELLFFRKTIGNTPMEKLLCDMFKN
# MPTP block: mitochondrial permeability transition pore inhibitors, primary screen, biochemical, isolated mouse mitochondria, absorbance; inhibition, % at 10 µM; Ca2+ swelling absorbance, 30 min; 360,000 compounds, 1.4% hits;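 active means inhibition of 50% or more, scaled per plate between neutral and stimulator controls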;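 further: 0% = DMSO wells given calcium and 100% = 1 mM EGTA wells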
# Jurkat NFkB inh: inhibitors of induced NF-kB luciferase reporter, primary screen, TCR NF-kB activation inhibitor project, cell-based, luminescence, uHTS | Jurkat, PMA/ionomycin-induced NF-kB luciferase reporter | inhibition, % at 4 µM | 330,000 compounds, 0.53% hits | AID 435003, 2010; in the data active means inhibition above about 50%
# aDG glyco up: activators of alpha-DG glycosylation, primary screen, uHTS, Pro5-aDG cells, AlphaScreen; alpha-DG glycosylation AlphaScreen (IIH6); 0% Pro5, 100% B10-LARGE cell signal; activation, % at 10 µM; 360,000 compounds, 0.22% hits; AID 624168, 2012;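 active means activation of at least 8% versus controls, or a plate z-score of at least 8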;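 further: Pro5 are CHO cells carrying HIG-tagged alpha-DG that lacks glycosylation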
# NR2E3 ag-2: inhibitors of NR2E3-RetCOR corepressor binding, primary screen, NR2E3 agonist project, biochemical, TR-FRET, GST-NR2E3, biotin-RetCOR | Photoreceptor-specific nuclear receptor (Homo sapiens), Q9Y5X4 | 1536-well | inhibition of corepressor binding, % at 4.78 µM | 320,000 compounds, 0.12% hits | AID 2300, 2010;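 active means percent inhibition above the cutoff of mean plus 3 SD of all tested compounds, set per screening campaign, cut at about 20% in these data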;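 further: 0% = DMSO wells and 100% = biotin wells as full block of FRET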
#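 Test system: GST-NR2E3 and biotin-RetCOR proteins | Quantity: 1.35 nM GST-tagged NR2E3 final | Medium: Tris pH 7.5 | Also added: 7 nM biotin-RetCOR | Dosing: Compound at 4.8 µM, single dose | Timing: 5 h at 4 °C | Detection: Time-resolved FRET | Read-out basis: Percent inhibition | Benchmarks: Biotin wells as high control, 0.6% DMSO wells as low control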
# 697 NFkB inh: inhibitors of PMA/ionomycin-induced NF-kB reporter, 697 cells, primary screen, B-cell NF-kB inhibitor project, cell-based, luminescence, uHTS | 330,000 compounds, 0.33% hits | 697 B-cell NF-kB luciferase reporter, 16 h | inhibition, % at 4 µM; in the data active means inhibition above about 35%
# 697 NFkB conf: PMA/ionomycin-induced NF-kB reporter inhibitors, 697 retest, confirmation, B-cell NF-kB inhibitor project, cell-based, luminescence, single concentration. shares compounds with 697 NFkB inh. 697 B-cell NF-kB luciferase, 16 h. inhibition, % at 4 µM. 2,000 compounds, 35% hits; in the data active means inhibition mostly above about 28%, no sharp cut-off; inactive means mostly below about 22%
# * marks the source's active call; other numbers are inactive results; i = inactive; x = no result shown. A selection: hits, their analogues and other compounds. The true share with any hit is near 2.4%.
SMILES,NR2E3 ag-1,MPTP block,Jurkat NFkB inh,aDG glyco up,NR2E3 ag-2,697 NFkB inh,697 NFkB conf
O=C(Nc1cccc2ccccc12)c1ccc(OC(=S)N2CCOCC2)cc1,-117,4,-130,2,1,-366,-419
c1ccc2c(N3CCCCC3)nc(N3CCCCC3)nc2c1,-1,4,-6,1,1,-31,x
Cc1cccc(N2CCN(C(=O)CCC(=O)N3CC(C)Oc4ccc(C)cc43)CC2C)c1 (stereo not given),-13,-2,6,0,2,-1,x
CCOc1cnn(-c2cc(Oc3ccc(C)cc3)ncn2)c(=O)c1Cl,-10,-12,-17,0,0,-26,x
CCCOc1ccc(/C=C2\SC(=S)N(CC3CCCO3)C2=O)cc1 (stereo not given),-1,1,-12,0,-2,6,x
COc1ccc(-n2c(SCC(=O)O)nc3sc4c(c3c2=O)CCCC4)cc1,6,0,-10,0,2,6,x
CCOC(=O)N1CCC(N2CCN(S(=O)(=O)c3ccc([N+](=O)[O-])cc3)CC2)CC1,-12,4,6,0,1,35*,-10
O=C(NC(=O)N1CCN(c2ccccc2)CC1)c1ccc(Cl)cc1,-39,1,-40,0,-4,-29,x
O=C(Nc1ccc(Cl)c(S(=O)(=O)N2CCOCC2)c1)[C@@H]1CCCN1C(=O)c1cccs1,2,-2,-13,0,6,10,x
CC(=O)c1cc(F)ccc1OCC(=O)N1CCN(c2ccc(F)cc2)CC1,-18,2,18,0,0,36*,20
Cc1nnc2ccc(-c3ccc(NS(=O)(=O)c4ccccc4)cc3)nn12,8,-3,11,0,x,38*,21
CC(=O)Nc1ccc(NC(=O)C(C)N(C)CC(=O)Nc2ccccc2Br)cc1 (stereo not given),-8,1,x,0,x,x,x
COc1ccc(S(=O)(=O)Nc2ccc(N(C)C(C)=O)cc2)cc1,21,2,2,1,-2,37*,19
COc1cc(/C=C/c2ccc3cccc(O)c3n2)cc(Cl)c1OC,-171,1,31,2.5*,1,-324,-249
Cc1nc2ccccc2c(=O)n1/N=C1\C(=O)N(C)c2ccccc21,x,x,-7,x,0,58*,8
CCCCCC/C=C/c1ccc(OC)c([C@H]2[C@H]3C=CC[C@@H](C)[C@@H]3C(=O)N2Cc2ccccc2)c1,12,2,9,0,-1,68*,28*
COC(=O)CCC(=O)N1CCCC(N2CCN(c3ccc(OC)cc3)CC2)C1 (stereo not given),6,0,3,0,0,7,x
CC(NC(=O)c1ccccc1)c1nnc(SCC(=O)NC2CCCC2)n1C (stereo not given),6,-2,-11,0,6,-4,x
Cc1nn(-c2ccccc2)c(C)c1/C=N/NC(=O)c1cccs1,-92,1,-40,0,-1,-82,x
CN(CC1CCCO1)S(=O)(=O)c1ccc(C(=O)Nc2nc3cc4c(cc3s2)OCO4)cc1 (stereo not given),-3,0,26,0,5,62*,65*
CCc1ccccc1Nc1nc(N)nc(COC(=O)c2cccn2C)n1,-31,-2,-93,0,2,-324,-118
O=C(Nc1ccc2c(c1)OCO2)c1ccc2sc([C@H]3C[C@H](O)[C@@H](CO)O3)nc2c1,1,-1,x,0,x,x,x
CCn1c(=O)c2cc(C(=O)NCc3cccs3)sc2c2ccccc21,-17,-1,-8,0,5,39*,36*
COc1ccc(C2c3c(ncn(CCCO)c3=N)Oc3ccc4ccccc4c32)cc1 (stereo not given),18,-4,28,0,-4,17,x
Brc1ccccc1-c1nnc(-c2cccnc2)o1,-65,0,-25,0,1,-42,x
SMILES,NR2E3 ag-1,MPTP block,Jurkat NFkB inh,aDG glyco up,NR2E3 ag-2,697 NFkB inh,697 NFkB conf
CC(C)CN(C(=O)Cn1ccccc1=O)C1CCS(=O)(=O)C1 (stereo not given),-14,-1,5,0,3,19,x
N#Cc1ccccc1COc1ccc(/C=C/C(=O)O)cc1,-12,3,14,1,-1,39*,38*
C#CCn1ccc(O)c(Cc2ccccc2)c1=O,-3,-1,2,0,0,6,x
CCC(=O)N1CCC1(C)C(=O)Nc1cccc(OC)c1 (stereo not given),5,-3,x,0,x,x,x
O=S(=O)(Nc1ccc(S(=O)(=O)Nc2ccccc2)cc1)c1ccccc1,-2,1,-21,0,2,-2,x
CC(/C=N/NC(=O)c1cnccn1)=C\c1ccco1,-39,0,-26,0,-4,-5,x
O=C(N/N=C(\CC(=O)c1cccs1)C(F)(F)F)c1ccncc1,-3,10,7,0,-6,-271,-7
O=C(Nc1cnn(Cc2ccc(F)cc2)c1)c1cc(-c2ccco2)on1,-9,2,-9,0,-7,41*,-10
Cn1c(-c2ccccc2)cc2onc(-c3ccccc3)c2c1=O,-60,0,-66,0,0,-325,-360
C[C@@H]1CN([C@@H](C)CO)C(=O)CCCn2nncc2CO[C@@H]1CN(C)C(=O)CCC(F)(F)F,-14,-1,x,0,x,x,x
CCOC(=O)c1cc(CC)sc1N1C(=O)CC(Sc2ncccc2C(=O)O)C1=O (stereo not given),-3,0,-13,0,5,46*,4
O=C(N=Nc1c(O)[nH]c2ccc(Br)cc12)c1ccco1,-63,-1,x,0,x,x,x
COc1cccc(SCC2CSc3nc4ccccc4c(=O)n32)c1 (stereo not given),-25,-2,10,0,0,9,x
Nc1ccc(C(=O)OCc2nc3cc4ccccc4cc3[nH]2)cc1,-12,0,-42,0,-3,i,-381
CCc1ccc(NC(=O)Nc2ccsc2C(=O)OC)cc1,-86,1,-32,0,1,-358,-315
CC[N+]1(CC)CC2CCC(C)(C1)C2(C)C (stereo not given),-4,-2,9,0,-4,-2,x
Cc1ccc(NC(=O)c2cc3ccccc3o2)cc1S(=O)(=O)N(C)C,-84,0,x,0,x,x,x
Cc1ccc(S(=O)(=O)N(CC(=O)NCc2ccncc2)Cc2ccc(F)cc2)cc1,-8,-1,-8,0,4,12,x

# Assay outcomes: PubChem BioAssay, several laboratories
